In ChEMBL document CHEMBL1128517, “Unusual single-stranded polyribonucleotides as potent anti-HIV agents” (J Med Chem, 1995):

Assays:
[1] = tested on: CEM-SS; test: Inhibitory activity against the cytopathic effect of HIV-1 RFstrain in CEM-SS cells; assay type: functional, cell-based; conditions: Homo sapiens
Procedure, shortened: (§1)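 XTT cytoprotection assay. CEM-SS cells were seeded at 5×10^3 per well and infected at a multiplicity that gave complete killing of virus control wells by day 6. Isolates were pretitered to equivalent infection. Serial half-log dilutions of compound were tested in triplicate. After 6 days at 37 °C, XTT (1 mg/mL) with phenazine methosulfate (6.12 µg/mL) was added for 4 h and read at 450 nm. Concentrations in µM were based on estimated number-average molecular weights.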

[2] = tested on: CEM-SS; test: Inhibitory activity against the cytopathic effect of HIV-2 A17 (pyridinone-res) strain in CEM-SS cells; assay type: functional, cell-based; conditions: Homo sapiens; procedure, shortened: as §1
[3] = tested on: CEM-SS; test: Inhibitory activity against the cytopathic effect of HIV-2 G910-6(AZT-res) strain in CEM-SS cells; assay type: functional, cell-based; conditions: Homo sapiens; procedure, shortened: as §1
[4] = tested on: CEM-SS; test: Inhibitory activity against the cytopathic effect of HIV-2 MS strain in CEM-SS cells; assay type: functional, cell-based; conditions: Homo sapiens; procedure, shortened: as §1
[5] = tested on: CEM-SS; test: Inhibitory activity against the cytopathic effect of HIV-2 ROD strain in CEM-SS cells; assay type: functional, cell-based; conditions: Homo sapiens; procedure, shortened: as §1
[6] = tested on: CEM-SS; test: Inhibitory activity against the HIV-1-induced cytopathic effect in CEM-SS cell line; assay type: functional, cell-based; conditions: Homo sapiens; procedure, shortened: as §1
[7] = tested on: CEM-SS; test: Inhibitory activity against the cytopathic effect of HIV-1 IIIB strain in CEM-SS cells; assay type: functional, cell-based; conditions: Homo sapiens; procedure, shortened: as §1
[8] = species: Homo sapiens; test: Inhibitory activity against the HIV-1-induced cytopathic effect in Macrophage; assay type: functional, organism-based
Procedure, shortened: (§2)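 Fresh human peripheral blood lymphocytes and macrophages were isolated by Ficoll-Hypaque centrifugation. They were infected with clinical HIV-1 isolates cultured from patient peripheral blood lymphocytes, then treated with the polymers. Inhibition of HIV replication was reported as IC50.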

[9] = tested on: MT2; test: Inhibitory activity against the HIV-1-induced cytopathic effect in MT-2 cell line; assay type: functional, cell-based; conditions: Homo sapiens
[10] = species: Homo sapiens; test: Inhibitory activity against the HIV-1-induced cytopathic effect in human peripheral blood lymphocytes; assay type: functional, organism-based; procedure, shortened: as §2
[11] = tested on: CEM-SS; test: Inhibitory activity against the cytopathic effect of HIV-1 LAV strain in CEM-SS cells; assay type: functional, cell-based; conditions: Homo sapiens; procedure, shortened: as §1
[12] = species: Homo sapiens; test: Inhibitory activity against the HIV-1-induced cytopathic effect in fresh human peripheral blood lymphocytes; assay type: functional, organism-based; procedure, shortened: as §2

Row | SMILES | IC50 [1] | IC50 [2] | IC50 [3] | IC50 [4] | IC50 [5] | IC50 [6] | IC50 [7] | IC50 [8] | IC50 [9] | IC50 [10] | IC50 [11] | IC50 [12]
1 | Cn1c(N)nc2c(ncn2[C@@H]2O[C@H](CO)[C@@H](OP(=O)(O)O)[C@H]2O)c1=S | 50 nM | 80 nM | 20 nM | 30 nM | 30 nM | 10 nM | 10 nM | 2 nM | 160 nM | 30 nM | 30 nM | 
2 | Cn1cnc2c(ncn2C2O[C@H](COP(=O)(O)O)[C@@H](O)[C@H]2O)c1=S (stereo partly drawn) | 170 nM | 600 nM | 100 nM | 140 nM | 250 nM | 80 nM | 80 nM | 150 nM | 800 nM |  | 40 nM | 30 nM
3 | Cc1cn([C@H]2C[C@H](N=[N+]=[N-])[C@@H](CO)O2)c(=O)[nH]c1=O [ZIDOVUDINE] | 30 nM | 5 nM | > 1000 nM | 30 nM | 5 nM | 2 nM | 2 nM | 400 nM | 6 nM |  | 4 nM | 20 nM
